The results in this text go back to paper PMC12502093 (RSC Advances, 2025).

Experiment [1] concerns IL6. The experiment can be described thus: qRT-PCR gene expression in MCF7 cells: IL6. It is filed as cell-based, human. As to conditions: compound at IC50, 48 h, relative to β-Actin, vs control. An outline of the steps: (§1)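 MCF7 cells (3 × 10^4 per well) were treated 48 h with test compound. Total RNA was column-extracted and reverse-transcribed to first-strand cDNA. SYBR Green qPCR ran 95 °C 10 min, then 40 cycles of 95 °C 15 s, 60 °C 30 s, 72 °C 30 s. Expression was normalised to β-Actin by 2−ΔΔCT relative to untreated control. Data are mean ± SEM; Student's t-test, P < 0.05.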
(In general: Quantitative PCR measures a nucleic acid by following its amplification.)

The target in experiment [2] is T1, S. aureus DNA gyrase (Staphylococcus aureus, UniProt P0A0K8). The experiment can be described thus: S. aureus DNA gyrase supercoiling assay. Format: biochemical.
Experiment [3] has as its target T2, S. aureus topoisomerase IV (Staphylococcus aureus, UniProt P0C1S7). The experiment can be described thus: S. aureus topoisomerase IV ATPase assay. It is filed as biochemical.
In experiment [4] the test system is STAT3. The experiment can be described thus: qRT-PCR gene expression in MCF7 cells: STAT3. It is filed as cell-based, human. The note with it: compound at IC50, 48 h, relative to β-Actin, vs control. Summed up: as §1
The test system of experiment [5] is C. albicans ATCC 10231. The experiment can be described thus: Agar well diffusion test. Format: cell-based. As to conditions: AWDT; for Zone of inhibition, inhibition scale: C. albicans ATCC 10231; for Zone of inhibition: C. albicans ATCC 10231, average of triplicate.
The test system of experiment [6] is S. aureus ATCC 25923. The experiment can be described thus: Agar well diffusion test. The note with it: AWDT; for Zone of inhibition, inhibition scale: S. aureus ATCC 25923; for Zone of inhibition: S. aureus ATCC 25923, average of triplicate. Format: cell-based. Summed up:
(§2)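 Agar well diffusion. Test compounds were placed in wells on agar inoculated with the reference strain or isolate. After incubation, inhibition zone diameters were measured in mm with a caliper. Runs were in triplicate and the zone averaged. Scale: 0 = no inhibition; 0–6 mm (−); 7–11 mm (+); 12–14 mm (++); 15–17 mm (+++).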
(In agar diffusion tests the substance spreads into inoculated agar from a disc or well.)

The subject of experiment [7] is BAX. The experiment can be described thus: qRT-PCR gene expression in MCF7 cells: BAX. It is filed as cell-based, human. As to conditions: compound at IC50, 48 h, relative to β-Actin, vs control. Summed up: as §1
Experiment [8] deals with T1, S. aureus DNA gyrase. The experiment can be described thus: S. aureus DNA gyrase ATPase assay. It is filed as biochemical.
The subject of experiment [9] is c-MYC. The experiment can be described thus: qRT-PCR gene expression in MCF7 cells: c-MYC. Format: cell-based, human. As to conditions: compound at IC50, 48 h, relative to β-Actin, vs control. An outline of the steps: as §1
Experiment [10] relates to C. albicans ATCC 10231. The experiment can be described thus: Minimum inhibitory concentration, C. albicans. It is filed as cell-based. The note with it: Candida albicans, ATCC10231, read-out: MIC (mg mL^−1). Summed up:
(§3)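 MIC was determined by a previously reported method for compounds selected from the well-diffusion screen and is expressed in mg mL−1. […] For C. albicans, 100 μL of negative cells went onto potato dextrose agar at 25 °C/72 h.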

In experiment [11] the target is STAT3 (Homo sapiens, UniProt P40763). The experiment can be described thus: STAT3 tyrosine phosphorylation inhibition. It is filed as biochemical. As to conditions: for IC50: STAT3 phosphorylation IC50 (μM) (mean ± SD), ELISA, eight dilutions 100-0.03 μM; for Potency as STAT3 inhibitor relative to lead compound I: higher potency than compound I.
Sequence of STAT3 (Homo sapiens, UniProt P40763) (P40763 whole entry, the tested form may be a part): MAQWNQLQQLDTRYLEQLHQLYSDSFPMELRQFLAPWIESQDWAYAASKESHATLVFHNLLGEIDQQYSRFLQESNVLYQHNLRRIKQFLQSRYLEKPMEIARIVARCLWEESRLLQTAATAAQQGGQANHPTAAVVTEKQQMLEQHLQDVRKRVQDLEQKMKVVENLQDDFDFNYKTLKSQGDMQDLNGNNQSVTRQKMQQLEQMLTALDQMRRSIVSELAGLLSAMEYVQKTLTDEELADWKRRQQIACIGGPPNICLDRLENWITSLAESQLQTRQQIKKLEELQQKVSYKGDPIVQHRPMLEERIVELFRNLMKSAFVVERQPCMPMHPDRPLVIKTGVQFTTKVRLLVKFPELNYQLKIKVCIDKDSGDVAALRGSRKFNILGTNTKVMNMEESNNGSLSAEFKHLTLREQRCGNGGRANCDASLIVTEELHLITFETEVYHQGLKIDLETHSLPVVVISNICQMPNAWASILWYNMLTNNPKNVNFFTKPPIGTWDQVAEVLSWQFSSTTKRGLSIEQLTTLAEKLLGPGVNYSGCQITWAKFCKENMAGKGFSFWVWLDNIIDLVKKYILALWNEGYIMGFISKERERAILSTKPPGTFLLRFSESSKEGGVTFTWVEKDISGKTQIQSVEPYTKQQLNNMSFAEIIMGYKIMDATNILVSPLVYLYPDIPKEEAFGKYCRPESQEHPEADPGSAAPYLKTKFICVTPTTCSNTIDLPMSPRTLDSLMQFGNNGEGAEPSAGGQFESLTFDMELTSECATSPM
Experiment [12] relates to A. flavus isolate. The experiment can be described thus: Agar well diffusion test. It is filed as cell-based. As to conditions: AWDT; for Zone of inhibition: average of triplicate. An outline of the steps:
as §2

Experiment [13] concerns Cyclin D1. The experiment can be described thus: qRT-PCR gene expression in MCF7 cells: Cyclin D1. Format: cell-based, human. The note with it: compound at IC50, 48 h, relative to β-Actin, vs control. An outline of the steps:
as §1

Experiment [14] deals with T2, S. aureus topoisomerase IV. The experiment can be described thus: S. aureus topoisomerase IV decatenation assay. Format: biochemical.
Experiment [15] deals with E. coli O157 ATCC 700728. The experiment can be described thus: Agar well diffusion test. Format: cell-based. The note with it: AWDT; for Zone of inhibition: E. coli O157 ATCC 700728, average of triplicate. Summed up:
as §2

Experiment [16] deals with MCF7 cells. The experiment can be described thus: Neutral red uptake cytotoxicity assay, MCF7. Format: cell-based, human. The note with it: for IC50: Homo sapiens, MCF7, 48 h, read-out: IC50 (μM) MCF7; for (SI) MCF7, selectivity index: SI = IC50 MDCK cell/IC50 MCF7 cell. Summed up: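 Neutral red uptake. Log-phase cells were grown in DMEM with 10% FBS at 37 °C, 5% CO2, at 10^4 cells/well. They were exposed 48 h to 12.5, 25, 50 and 100 μM test compound (DMSO final <0.2%), then given neutral red medium for 2 h and washed with DPBS. Dye was extracted with 1% acetic acid/50% ethanol and read at 450/630 nm. IC50 came from log concentration versus intensity, three runs averaged. SI = MDCK IC50 / MCF7 IC50.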

Experiment [17] has as its system JAK2. The experiment can be described thus: qRT-PCR gene expression in MCF7 cells: JAK2. It is filed as cell-based, human. The note with it: compound at IC50, 48 h, relative to β-Actin, vs control. An outline of the steps:
as §1

Experiment [18] has as its target T3, E. coli topoisomerase IV (Escherichia coli, UniProt P20083). The experiment can be described thus: E. coli topoisomerase IV cleavage assay. Format: biochemical.
Experiment [19] concerns the target T4, E. coli DNA gyrase (Escherichia coli, UniProt P0AES6). The experiment can be described thus: E. coli DNA gyrase ATPase assay. It is filed as biochemical.
Experiment [20] deals with BCL2. The experiment can be described thus: qRT-PCR gene expression in MCF7 cells: BCL2. It is filed as cell-based, human. As to conditions: compound at IC50, 48 h, relative to β-Actin, vs control. An outline of the steps:
as §1

Experiment [21] has as its target T3, E. coli topoisomerase IV. The experiment can be described thus: E. coli topoisomerase IV ATPase assay. It is filed as biochemical.
Experiment [22] addresses T4, E. coli DNA gyrase. The experiment can be described thus: E. coli DNA gyrase supercoiling assay. Format: biochemical. Summed up:
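Commercial kit assay of E. coli DNA gyrase supercoiling. Relaxed plasmid DNA is the substrate, and relaxed and supercoiled forms are separated by agarose gel electrophoresis. Test compounds were dissolved in DMSO and added at different concentrations to derive IC50.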

Experiment [23] deals with E. coli O157 ATCC 700728. The experiment can be described thus: Minimum inhibitory concentration, E. coli. It is filed as cell-based. As to conditions: Escherichia coli, ATCC700728, read-out: MIC (mg mL^−1). An outline of the steps: as §3

Values after ≈ are worked out from the molar mass of the structure shown.

T2 sequence (P0C1S7 whole entry): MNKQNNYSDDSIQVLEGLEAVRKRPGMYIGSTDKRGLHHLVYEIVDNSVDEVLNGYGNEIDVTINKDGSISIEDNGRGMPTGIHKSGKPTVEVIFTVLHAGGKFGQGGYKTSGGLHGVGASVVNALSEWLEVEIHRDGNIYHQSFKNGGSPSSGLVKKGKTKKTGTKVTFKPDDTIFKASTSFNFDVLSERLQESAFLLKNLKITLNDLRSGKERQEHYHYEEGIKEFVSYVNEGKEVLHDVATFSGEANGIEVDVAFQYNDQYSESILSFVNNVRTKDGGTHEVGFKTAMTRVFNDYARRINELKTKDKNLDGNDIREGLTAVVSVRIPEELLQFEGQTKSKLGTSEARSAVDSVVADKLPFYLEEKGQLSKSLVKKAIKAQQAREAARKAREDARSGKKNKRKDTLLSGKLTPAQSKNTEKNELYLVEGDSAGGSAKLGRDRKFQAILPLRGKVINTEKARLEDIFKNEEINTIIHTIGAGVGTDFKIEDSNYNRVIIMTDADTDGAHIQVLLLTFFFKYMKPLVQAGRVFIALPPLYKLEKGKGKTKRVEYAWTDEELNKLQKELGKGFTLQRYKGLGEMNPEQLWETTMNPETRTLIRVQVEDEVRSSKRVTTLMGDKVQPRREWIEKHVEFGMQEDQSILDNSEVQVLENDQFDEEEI
T2 sequence (P0C1U9 whole entry partner): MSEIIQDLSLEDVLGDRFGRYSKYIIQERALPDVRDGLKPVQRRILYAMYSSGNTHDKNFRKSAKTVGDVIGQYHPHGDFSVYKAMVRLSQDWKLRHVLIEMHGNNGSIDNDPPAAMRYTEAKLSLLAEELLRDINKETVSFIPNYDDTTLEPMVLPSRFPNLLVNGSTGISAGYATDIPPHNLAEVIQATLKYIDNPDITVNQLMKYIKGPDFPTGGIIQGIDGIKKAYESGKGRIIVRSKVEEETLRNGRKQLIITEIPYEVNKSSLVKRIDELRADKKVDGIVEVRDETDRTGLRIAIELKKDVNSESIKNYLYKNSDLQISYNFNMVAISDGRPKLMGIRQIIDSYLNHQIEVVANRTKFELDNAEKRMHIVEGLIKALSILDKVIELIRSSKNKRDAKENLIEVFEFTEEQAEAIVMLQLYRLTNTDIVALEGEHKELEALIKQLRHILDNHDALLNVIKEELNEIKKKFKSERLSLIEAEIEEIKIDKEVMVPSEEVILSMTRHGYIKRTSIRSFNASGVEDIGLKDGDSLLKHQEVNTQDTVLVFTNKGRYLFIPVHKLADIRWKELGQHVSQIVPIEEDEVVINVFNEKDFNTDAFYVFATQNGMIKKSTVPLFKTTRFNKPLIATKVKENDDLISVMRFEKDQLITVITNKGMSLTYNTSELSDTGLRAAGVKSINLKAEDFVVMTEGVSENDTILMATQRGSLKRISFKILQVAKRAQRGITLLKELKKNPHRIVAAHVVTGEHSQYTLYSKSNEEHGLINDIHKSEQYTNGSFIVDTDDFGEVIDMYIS
T3 sequence (P20083 whole entry): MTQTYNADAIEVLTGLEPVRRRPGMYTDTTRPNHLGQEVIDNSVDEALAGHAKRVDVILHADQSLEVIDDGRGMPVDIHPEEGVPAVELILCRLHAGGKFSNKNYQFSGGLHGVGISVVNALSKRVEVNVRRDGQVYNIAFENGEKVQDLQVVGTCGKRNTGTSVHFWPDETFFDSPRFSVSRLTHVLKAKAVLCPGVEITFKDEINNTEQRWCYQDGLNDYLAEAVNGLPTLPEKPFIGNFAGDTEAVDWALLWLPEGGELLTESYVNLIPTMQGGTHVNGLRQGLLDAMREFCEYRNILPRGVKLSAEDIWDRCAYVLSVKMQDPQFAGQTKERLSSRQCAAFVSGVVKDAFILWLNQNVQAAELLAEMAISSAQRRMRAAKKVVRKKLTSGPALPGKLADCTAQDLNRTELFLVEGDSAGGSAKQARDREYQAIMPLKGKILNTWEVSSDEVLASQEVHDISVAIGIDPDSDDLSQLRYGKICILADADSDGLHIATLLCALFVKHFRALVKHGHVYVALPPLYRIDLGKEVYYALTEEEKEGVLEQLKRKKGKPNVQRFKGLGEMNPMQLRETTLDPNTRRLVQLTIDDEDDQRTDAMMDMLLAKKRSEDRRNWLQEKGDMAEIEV
T3 sequence (P0AFI2 whole entry partner): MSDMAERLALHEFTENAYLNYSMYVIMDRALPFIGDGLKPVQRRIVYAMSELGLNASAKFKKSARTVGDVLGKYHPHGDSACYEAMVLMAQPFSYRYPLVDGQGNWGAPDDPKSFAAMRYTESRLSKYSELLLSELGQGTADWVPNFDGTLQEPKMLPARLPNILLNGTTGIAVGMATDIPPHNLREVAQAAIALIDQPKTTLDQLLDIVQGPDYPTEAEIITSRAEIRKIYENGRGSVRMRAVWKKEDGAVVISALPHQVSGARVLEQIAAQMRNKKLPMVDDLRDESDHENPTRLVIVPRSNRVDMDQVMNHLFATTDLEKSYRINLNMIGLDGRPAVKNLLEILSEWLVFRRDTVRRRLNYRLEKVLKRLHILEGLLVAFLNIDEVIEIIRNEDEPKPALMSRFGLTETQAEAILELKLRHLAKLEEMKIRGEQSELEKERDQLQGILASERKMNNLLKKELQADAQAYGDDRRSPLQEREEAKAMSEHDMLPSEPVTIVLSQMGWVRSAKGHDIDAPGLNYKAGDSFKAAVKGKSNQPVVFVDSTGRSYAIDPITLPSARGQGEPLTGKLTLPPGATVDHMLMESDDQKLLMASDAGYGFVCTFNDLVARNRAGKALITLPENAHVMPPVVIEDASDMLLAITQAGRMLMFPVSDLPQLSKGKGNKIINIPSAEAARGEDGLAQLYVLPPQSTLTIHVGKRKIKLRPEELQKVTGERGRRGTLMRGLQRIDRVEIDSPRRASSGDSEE

In the case of `CC(=O)c1ccc2cc(S(=O)(=O)Nc3ccc(Br)cc3)ccc2c1` [Compound 5e, 6-Acetyl-N-(4-bromophenyl)naphthalene-2-sulfonamide], the “IL6 gene expression level” value in experiment [1] is given as “significant reduction”. Besides, the 50% inhibitory concentration (IC50) is 21.8 µM in experiment [2]; 5.96 µM in experiment [3]; 3.04 µM in experiment [8]; 3.01 ± 0.06 µM in experiment [11]; 18.9 µM in experiment [14]; 43.1 µM in experiment [16]. For the same compound, the “Activity relative to ciprofloxacin, topoisomerase IV ATPase assay” value in experiment [3] (S. aureus, less than ciprofloxacin) was “more than 3 fold”. In [4], the “STAT3 gene expression level” value is given as “significant reduction”. Also, the “Zone of inhibition, inhibition scale” value in [5] was “+++ (15–17 mm (+++))”; in [6], “+++ (15–17 mm (+++))”; in [12], “+ (7–11 mm (+))”; in [15] (E. coli O157 ATCC 700728) it was “++ (12–14 mm (++))”. The Zone of inhibition in [5] turned out to be 15 mm; in experiment [6] it was 16 mm; in experiment [12] it was 11 mm; in experiment [15] it was 12 mm. For the same compound, the “BAX gene expression level” value in experiment [7] is “significantly increased”. For the same compound, the “c-MYC gene expression level” value in experiment [9] is given as “significant reduction”. The minimum inhibitory concentration (MIC) in experiment [10] amounted to 20000 µg/mL (≈ 49.5 mM). The “Potency as STAT3 inhibitor relative to lead compound I” value in experiment [11] is given as “approximately 2 fold”. For the same compound, the “Cyclin D1 gene expression level” value in experiment [13] is listed as “significant reduction”. The “(SI) MCF7, selectivity index” value in experiment [16] came to 2.22.
Regarding `CC(=O)c1ccc2cc(S(=O)(=O)Nc3ccc(F)cc3)ccc2c1` [Compound 5b, 6-Acetyl-N-(4-fluorophenyl)naphthalene-2-sulfonamide], the “IL6 gene expression level” value in [1] is recorded as “significant decrease”. For the same compound, the “JAK2 gene expression level” value in experiment [17] is “significant decrease”. The half-inhibitory concentration (IC50) in experiment [18] was 15.4 µM; in [19] it was 3.58 µM; in [11], 3.59 ± 0.7 µM; in experiment [21] it was 3.49 µM; in [22], 20.6 µM; in experiment [16] it was 40.1 µM. Also, the “Potency relative to norfloxacin, topoisomerase IV cleavage assay” value in [18] (E. coli, more potent than norfloxacin) came to 1.5 fold. Further, in [4], the “STAT3 gene expression level” value is recorded as “significant decrease”. Besides, the entries for the “Zone of inhibition, inhibition scale” value in experiment [5], in experiment [6] and in experiment [12] were “+++ (15–17 mm (+++))”, “− (0–6 mm (−))” and “− (0–6 mm (−))”, respectively. For the same compound, the Zone of inhibition in [5] stood at 15 mm; in experiment [6] it was 0 mm; in experiment [12], 0 mm; in [15] it was 15 mm. Also, the “BAX gene expression level” value in experiment [7] is recorded as “significant increase”. In addition, the “c-MYC gene expression level” value in experiment [9] is reported as “significant decrease”. The minimal inhibitory concentration (MIC) in experiment [10] and in experiment [23] was 10000 µg/mL (≈ 29.1 mM) each time. Also, the “BCL2 gene expression level” value in [20] was “significant decrease”. Also, in experiment [11], the “Potency as STAT3 inhibitor relative to lead compound I” value is on record as “approximately 2 fold”. The “Cyclin D1 gene expression level” value in [13] is listed as “significant decrease”. Further, the “(SI) MCF7, selectivity index” value in experiment [16] is 2.33.

Broadly, the IC50 is the concentration needed to halve the response being measured. The MIC is the lowest concentration that inhibits growth of the organism.
